Results reported in ChEMBL document CHEMBL4118106 (J Med Chem, 2018).
Where a SMILES comes first, the peptide text is derived from it. Bridges are numbered along the chain shown (N, C = ends). [ ]: non-standard residue; d: D form. R5 = C=CCCC[C@@](C)(N)C(=O)O; S5 = C=CCCC[C@](C)(N)C(=O)O; Nle = CCCC[C@H](N)C(=O)O

Experiment: Inhibition of EGFP-fused MERS-CoV spike protein mediated cell-cell fusion between viral protein expressing human 293T cells and human HuH7 target cells after 4 hrs by inverted fluorescence microscopic analysis
Parameters: species or system Middle East respiratory syndrome-related coronavirus
How it was run: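 Huh-7 target cells expressing DPP4 were seeded at 5 × 10^4/well and kept at 37 °C for 5 h. Inhibitors were added, then 293T effector cells co-expressing S protein and EGFP (1 × 10^4/well); 293T/EGFP-only cells served as negative control. After 4 h coculture at 37 °C, fused and unfused cells were counted by fluorescence microscopy.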

Structure (SMILES)	EC50
C=CCCC[C@](C)(NC(=O)[C@H](CC(C)C)NC(=O)[C@H](CCSC)NC(=O)[C@H](CCC(=O)O)NC(=O)[C@](C)(CCCC=C)NC(=O)[C@@H](NC(=O)[C@H](CC(C)C)NC(=O)[C@H](CC(=O)O)NC(=O)[C@H](CC(C)C)NC(C)=O)[C@@H](C)O)C(=O)N[C@@H](CC(C)C)C(=O)N[C@@H](CCC(N)=O)C(=O)N[C@@H](CCC(N)=O)C(=O)N[C@H](C(=O)N[C@H](C(=O)N[C@@H](CCCCN)C(=O)N[C@@H](C)C(=O)N[C@@H](CC(C)C)C(=O)N[C@@H](CC(N)=O)C(=O)N[C@@H](CCC(=O)O)C(=O)N[C@@H](CO)C(=O)N[C@@H](Cc1ccc(O)cc1)C(N)=O)C(C)C)C(C)C	8.21 µM
C=CCCC[C@](C)(NC(=O)[C@H](CCSC)NC(=O)[C@H](CCC(=O)O)NC(=O)[C@H](Cc1ccc(O)cc1)NC(=O)[C@@H](NC(=O)[C@H](CC(C)C)NC(=O)[C@H](CC(=O)O)NC(=O)[C@H](CC(C)C)NC(C)=O)[C@@H](C)O)C(=O)N[C@@H](CO)C(=O)N[C@@H](CC(C)C)C(=O)N[C@@H](CCC(N)=O)C(=O)N[C@@](C)(CCCC=C)C(=O)N[C@H](C(=O)N[C@H](C(=O)N[C@@H](CCCCN)C(=O)N[C@@H](C)C(=O)N[C@@H](CC(C)C)C(=O)N[C@@H](CC(N)=O)C(=O)N[C@@H](CCC(=O)O)C(=O)N[C@@H](CO)C(=O)N[C@@H](Cc1ccc(O)cc1)C(N)=O)C(C)C)C(C)C (Ac-LDLTYEM[S5]SLQ[S5]VVKALNESY-NH2)	4.49 µM
CSCC[C@H](NC(=O)[C@H](CCC(=O)O)NC(=O)[C@H](Cc1ccc(O)cc1)NC(=O)[C@@H](NC(=O)[C@H](CC(C)C)NC(=O)[C@H](CC(=O)O)NC(=O)[C@H](CC(C)C)NC(C)=O)[C@@H](C)O)C(=O)N[C@@H](CC(C)C)C(=O)N[C@@H](CO)C(=O)N[C@@H](CC(C)C)C(=O)N[C@@H](CCC(N)=O)C(=O)N[C@@H](CCC(N)=O)C(=O)N[C@H](C(=O)N[C@H](C(=O)N[C@@]1(C)CCC/C=C/CCC[C@@](C)(C(=O)N[C@@H](CO)C(=O)N[C@@H](Cc2ccc(O)cc2)C(N)=O)NC(=O)[C@H](CC(N)=O)NC(=O)[C@H](CC(C)C)NC(=O)[C@H](C)NC1=O)C(C)C)C(C)C	14.1 µM
C=CCCC[C@](C)(NC(=O)[C@H](CC(N)=O)NC(=O)[C@H](CC(C)C)NC(=O)[C@H](C)NC(=O)[C@](C)(CCCC=C)NC(=O)[C@@H](NC(=O)[C@@H](NC(=O)[C@H](CCC(N)=O)NC(=O)[C@H](CCC(N)=O)NC(=O)[C@H](CC(C)C)NC(=O)[C@H](CO)NC(=O)[C@H](CC(C)C)NC(=O)[C@H](CCSC)NC(=O)[C@H](CCC(=O)O)NC(=O)[C@H](Cc1ccc(O)cc1)NC(=O)[C@@H](NC(=O)[C@H](CC(C)C)NC(=O)[C@H](CC(=O)O)NC(=O)[C@H](CC(C)C)NC(C)=O)[C@@H](C)O)C(C)C)C(C)C)C(=O)N[C@@H](CO)C(=O)N[C@@H](Cc1ccc(O)cc1)C(N)=O	10.9 µM
CCCC[C@H](NC(=O)[C@H](CCC(=O)O)NC(=O)[C@H](Cc1ccc(O)cc1)NC(=O)[C@@H](NC(=O)[C@H](CC(C)C)NC(=O)[C@H](CC(=O)O)NC(=O)[C@H](CC(C)C)NC(C)=O)[C@@H](C)O)C(=O)N[C@@H](CC(C)C)C(=O)N[C@@H](CO)C(=O)N[C@@H](CC(C)C)C(=O)N[C@@H](CCC(N)=O)C(=O)N[C@@]1(C)CCC/C=C\CCC[C@@](C)(C(=O)N[C@@H](CC(C)C)C(=O)N[C@@H](CC(N)=O)C(=O)N[C@@H](CCC(=O)O)C(=O)N[C@@H](CO)C(=O)N[C@@H](Cc2ccccc2)C(N)=O)NC(=O)[C@H](CCCCN)NC(=O)[C@H](C(C)C)NC(=O)[C@H](C(C)C)NC1=O (Ac-LDLTYE[Nle]LSLQ[S5]VVK[S5]LNESF-NH2; staple (Z) 12-16)	3.89 µM
C=CCCC[C@](C)(NC(=O)[C@H](Cc1ccc(O)cc1)NC(=O)[C@@H](NC(=O)[C@H](CC(C)C)NC(=O)[C@](C)(CCCC=C)NC(=O)[C@H](CC(C)C)NC(C)=O)[C@@H](C)O)C(=O)N[C@@H](CCSC)C(=O)N[C@@H](CC(C)C)C(=O)N[C@@H](CO)C(=O)N[C@@H](CC(C)C)C(=O)N[C@@H](CCC(N)=O)C(=O)N[C@@H](CCC(N)=O)C(=O)N[C@H](C(=O)N[C@H](C(=O)N[C@@H](CCCCN)C(=O)N[C@@H](C)C(=O)N[C@@H](CC(C)C)C(=O)N[C@@H](CC(N)=O)C(=O)N[C@@H](CCC(=O)O)C(=O)N[C@@H](CO)C(=O)N[C@@H](Cc1ccc(O)cc1)C(N)=O)C(C)C)C(C)C	10.9 µM
C=CCCC[C@](C)(NC(=O)[C@H](CCCCN)NC(=O)[C@@H](NC(=O)[C@@H](NC(=O)[C@](C)(CCCC=C)NC(=O)[C@H](CCC(N)=O)NC(=O)[C@H](CC(C)C)NC(=O)[C@H](CO)NC(=O)[C@H](CC(C)C)NC(=O)[C@H](CCSC)NC(=O)[C@H](CCC(=O)O)NC(=O)[C@H](Cc1ccc(O)cc1)NC(=O)[C@@H](NC(=O)[C@H](CC(C)C)NC(=O)[C@H](CC(=O)O)NC(=O)[C@H](CC(C)C)NC(C)=O)[C@@H](C)O)C(C)C)C(C)C)C(=O)N[C@@H](CC(C)C)C(=O)N[C@@H](CC(N)=O)C(=O)N[C@@H](CCC(=O)O)C(=O)N[C@@H](CO)C(=O)N[C@@H](Cc1ccc(O)cc1)C(N)=O (Ac-LDLTYEMLSLQ[S5]VVK[S5]LNESY-NH2)	20.6 µM
C=CCCC[C@](C)(NC(=O)[C@H](CCC(=O)O)NC(=O)[C@H](CC(N)=O)NC(=O)[C@H](CC(C)C)NC(=O)[C@](C)(CCCC=C)NC(=O)[C@H](CCCCN)NC(=O)[C@@H](NC(=O)[C@@H](NC(=O)[C@H](CCC(N)=O)NC(=O)[C@H](CCC(N)=O)NC(=O)[C@H](CC(C)C)NC(=O)[C@H](CO)NC(=O)[C@H](CC(C)C)NC(=O)[C@H](CCSC)NC(=O)[C@H](CCC(=O)O)NC(=O)[C@H](Cc1ccc(O)cc1)NC(=O)[C@@H](NC(=O)[C@H](CC(C)C)NC(=O)[C@H](CC(=O)O)NC(=O)[C@H](CC(C)C)NC(C)=O)[C@@H](C)O)C(C)C)C(C)C)C(=O)N[C@@H](Cc1ccc(O)cc1)C(N)=O	3.55 µM
CSCC[C@H](NC(=O)[C@H](CCC(=O)O)NC(=O)[C@H](Cc1ccc(O)cc1)NC(=O)[C@@H](NC(=O)[C@H](CC(C)C)NC(=O)[C@H](CC(=O)O)NC(=O)[C@H](CC(C)C)NC(C)=O)[C@@H](C)O)C(=O)N[C@@]1(C)CCC/C=C\CCC[C@@](C)(C(=O)N[C@H](C(=O)N[C@H](C(=O)N[C@@H](CCCCN)C(=O)N[C@@H](C)C(=O)N[C@@H](CC(C)C)C(=O)N[C@@H](CC(N)=O)C(=O)N[C@@H](CCC(=O)O)C(=O)N[C@@H](CO)C(=O)N[C@@H](Cc2ccc(O)cc2)C(N)=O)C(C)C)C(C)C)NC(=O)[C@H](CCC(N)=O)NC(=O)[C@H](CC(C)C)NC(=O)[C@H](CO)NC1=O (Ac-LDLTYEM[S5]SLQ[S5]VVKALNESY-NH2; staple (Z) 8-12)	10.7 µM
CSCC[C@H](NC(=O)[C@H](CCC(=O)O)NC(=O)[C@H](Cc1ccc(O)cc1)NC(=O)[C@@H](NC(=O)[C@H](CC(C)C)NC(=O)[C@H](CC(=O)O)NC(=O)[C@H](CC(C)C)NC(C)=O)[C@@H](C)O)C(=O)N[C@@H](CC(C)C)C(=O)N[C@@H](CO)C(=O)N[C@@H](CC(C)C)C(=O)N[C@@H](CCC(N)=O)C(=O)N[C@@H](CCC(N)=O)C(=O)N[C@H](C(=O)N[C@H](C(=O)N[C@@H](CCCCN)C(=O)N[C@@H](C)C(=O)N[C@@H](CC(C)C)C(=O)N[C@@H](CC(N)=O)C(=O)N[C@@H](CCC(=O)O)C(=O)N[C@@H](CO)C(=O)N[C@@H](Cc1ccc(O)cc1)C(N)=O)C(C)C)C(C)C	> 50 µM
CSCC[C@H](NC(=O)[C@H](CCC(=O)O)NC(=O)[C@H](Cc1ccc(O)cc1)NC(=O)[C@@H](NC(=O)[C@H](CC(C)C)NC(=O)[C@H](CC(=O)O)NC(=O)[C@H](CC(C)C)NC(C)=O)[C@@H](C)O)C(=O)N[C@@H](CC(C)C)C(=O)N[C@@H](CO)C(=O)N[C@@H](CC(C)C)C(=O)N[C@@H](CCC(N)=O)C(=O)N[C@]1(C)CCC/C=C\CCC[C@](C)(C(=O)N[C@@H](CC(C)C)C(=O)N[C@@H](CC(N)=O)C(=O)N[C@@H](CCC(=O)O)C(=O)N[C@@H](CO)C(=O)N[C@@H](Cc2ccc(O)cc2)C(N)=O)NC(=O)[C@H](CCCCN)NC(=O)[C@H](C(C)C)NC(=O)[C@H](C(C)C)NC1=O (Ac-LDLTYEMLSLQ[R5]VVK[R5]LNESY-NH2; staple (Z) 12-16)	16.3 µM
CSCC[C@H](NC(=O)[C@H](CCC(=O)O)NC(=O)[C@H](Cc1ccc(O)cc1)NC(=O)[C@@H](NC(=O)[C@H](CC(C)C)NC(=O)[C@H](CC(=O)O)NC(=O)[C@H](CC(C)C)NC(C)=O)[C@@H](C)O)C(=O)N[C@@H](CC(C)C)C(=O)N[C@@H](CO)C(=O)N[C@@H](CC(C)C)C(=O)N[C@@H](CCC(N)=O)C(=O)N[C@@]1(C)CCC/C=C\CCC[C@@](C)(C(=O)N[C@@H](CC(C)C)C(=O)N[C@@H](CC(N)=O)C(=O)N[C@@H](CCC(=O)O)C(=O)N[C@@H](CO)C(=O)N[C@@H](Cc2ccccc2)C(N)=O)NC(=O)[C@H](CCCCN)NC(=O)[C@H](C(C)C)NC(=O)[C@H](C(C)C)NC1=O (Ac-LDLTYEMLSLQ[S5]VVK[S5]LNESF-NH2; staple (Z) 12-16)	2.16 µM
CSCC[C@H](NC(=O)[C@]1(C)CCC/C=C\CCC[C@](C)(NC(=O)[C@H](CC(C)C)NC(C)=O)C(=O)N[C@@H](CC(C)C)C(=O)N[C@@H]([C@@H](C)O)C(=O)N[C@@H](Cc2ccc(O)cc2)C(=O)N1)C(=O)N[C@@H](CC(C)C)C(=O)N[C@@H](CO)C(=O)N[C@@H](CC(C)C)C(=O)N[C@@H](CCC(N)=O)C(=O)N[C@@H](CCC(N)=O)C(=O)N[C@H](C(=O)N[C@H](C(=O)N[C@@H](CCCCN)C(=O)N[C@@H](C)C(=O)N[C@@H](CC(C)C)C(=O)N[C@@H](CC(N)=O)C(=O)N[C@@H](CCC(=O)O)C(=O)N[C@@H](CO)C(=O)N[C@@H](Cc1ccc(O)cc1)C(N)=O)C(C)C)C(C)C	3.9 µM

Experiment: Binding affinity to NHR peptide HR1P in pH 7.2 phosphate buffer assessed as thermal unfolding transition at 50 uM after 30 mins by CD spectroscopic method
How it was run: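 Equimolar HR1P/peptide mixtures, 50 µM final in 50 mM PBS pH 7.2, were preincubated at 25 °C for 30 min. Thermal denaturation was followed by CD at 222 nm over a 10–90 °C gradient at 2 °C/min.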

Structure (SMILES)	Tm
CSCC[C@H](NC(=O)[C@H](CCC(=O)O)NC(=O)[C@H](Cc1ccc(O)cc1)NC(=O)[C@@H](NC(=O)[C@H](CC(C)C)NC(=O)[C@H](CC(=O)O)NC(=O)[C@H](CC(C)C)NC(C)=O)[C@@H](C)O)C(=O)N[C@@H](CC(C)C)C(=O)N[C@@H](CO)C(=O)N[C@@H](CC(C)C)C(=O)N[C@@H](CCC(N)=O)C(=O)N[C@@H](CCC(N)=O)C(=O)N[C@H](C(=O)N[C@H](C(=O)N[C@@]1(C)CCC/C=C/CCC[C@@](C)(C(=O)N[C@@H](CO)C(=O)N[C@@H](Cc2ccc(O)cc2)C(N)=O)NC(=O)[C@H](CC(N)=O)NC(=O)[C@H](CC(C)C)NC(=O)[C@H](C)NC1=O)C(C)C)C(C)C	56.6 to 66.6 °C
CSCC[C@H](NC(=O)[C@H](CCC(=O)O)NC(=O)[C@H](Cc1ccc(O)cc1)NC(=O)[C@@H](NC(=O)[C@H](CC(C)C)NC(=O)[C@H](CC(=O)O)NC(=O)[C@H](CC(C)C)NC(C)=O)[C@@H](C)O)C(=O)N[C@@]1(C)CCC/C=C\CCC[C@@](C)(C(=O)N[C@H](C(=O)N[C@H](C(=O)N[C@@H](CCCCN)C(=O)N[C@@H](C)C(=O)N[C@@H](CC(C)C)C(=O)N[C@@H](CC(N)=O)C(=O)N[C@@H](CCC(=O)O)C(=O)N[C@@H](CO)C(=O)N[C@@H](Cc2ccc(O)cc2)C(N)=O)C(C)C)C(C)C)NC(=O)[C@H](CCC(N)=O)NC(=O)[C@H](CC(C)C)NC(=O)[C@H](CO)NC1=O (Ac-LDLTYEM[S5]SLQ[S5]VVKALNESY-NH2; staple (Z) 8-12)	56.6 to 66.6 °C
